From ChEMBL document CHEMBL1132171, “Synthesis and antitumor activity of novel thioester derivatives of leinamycin” (J Med Chem, 1999)

How the values were obtained:
[1] = Half-life determined by HPLC ([…]); format: ADME
Summary of the method: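 Stability read by HPLC at 330 nm. Compound at 20 μg/mL in pH 7 phosphate buffer/acetonitrile (4:1), 37 °C, half-life derived.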

HeLa = assay: In vitro antiproliferative activity against HeLa S3 cells; format: functional, cell-based; conditions: Homo sapiens
Summary of the method: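 HeLa S3 cells precultured 24 h in 96-well plates, then exposed to compound for 72 h. Growth inhibition read on day 4 by neutral red dye uptake.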

Mus musculus [2] = assay: Optimal dose for in vivo antitumor activity against sarcoma 180 infected mice; format: functional
Summary of the method: (§1)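 ddY mice given sarcoma 180 cells in the axillary region on day 0. Single iv dose on day 1. Tumor volume expressed as treated/control ratio. Optimal dose reported.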

Mus musculus [3] = assay: In vivo antitumor activity against sarcoma 180 infected mice was determined as treated versus control of tumor volume; format: functional; summary of the method: as §1

Row | SMILES | half-life [1] | IC50 (HeLa) | OD (Mus musculus [2]) | T/C (Mus musculus [3])
1 | CCOC(=O)CSC(=O)[C@](C)(O)[C@@]12CC/C(C)=C/[C@@H](O)C(=O)/C=C/C=Cc3csc(n3)[C@@H](C)N(C(=O)C1)[S+]2[O-] (stereo not given in full) | > 24 h | 1300 nM | 16 mg/kg | 0.98
2 | C/C1=C\[C@@H](O)C(=O)/C=C/C=Cc2csc(n2)[C@@H](C)N2C(=O)C[C@@]([C@@](C)(O)C(=O)SCc3oc(=O)oc3C)(CC1)[S+]2[O-] (stereo not given in full) | 16 h | 4.6 nM | 2 mg/kg | 0.67
3 | CC(=O)O[C@@H]1/C=C(\C)CC[C@]2([C@@](C)(O)C(=O)SCc3oc(=O)oc3C)CC(=O)N([C@H](C)c3nc(cs3)C=C/C=C/C1=O)[S+]2[O-] (stereo not given in full) | 24 h | 3.9 nM | 2 mg/kg | 0.38
4 | COC1(O[C@@H]2/C=C(\C)CC[C@]3([C@@](C)(O)C(=O)SCc4oc(=O)oc4C)CC(=O)N([C@H](C)c4nc(cs4)/C=C/C=C/C2=O)[S+]3[O-])CCOCC1 (stereo not given in full) | 18 h | 1.4 nM | 8 mg/kg | 0.25
5 | COCO[C@@H]1/C=C(\C)CC[C@]2([C@@](C)(O)C(=O)SCc3oc(=O)oc3C)CC(=O)N([C@H](C)c3nc(cs3)C=C/C=C/C1=O)[S+]2[O-] (stereo not given in full) | 24 h | 0.17 nM | 2 mg/kg | 0.58
6 | CSC(=O)[C@](C)(O)[C@@]12CC/C(C)=C/[C@@H](O)C(=O)/C=C/C=Cc3csc(n3)[C@@H](C)N(C(=O)C1)[S+]2[O-] (stereo not given in full) | 18 h | 830 nM | 16 mg/kg | 0.94
7 | C/C1=C\[C@@H](O[C@H]2CCCCO2)C(=O)/C=C/C=C/c2csc(n2)[C@@H](C)N2C(=O)C[C@@]([C@@](C)(O)C(=O)SCc3oc(=O)oc3C)(CC1)[S+]2[O-] (stereo not given in full) | 30 h | 2.4 nM | 8 mg/kg | 0.63
8 | C/C1=C\[C@@H](O[C@@H]2CCCCO2)C(=O)/C=C/C=C/c2csc(n2)[C@@H](C)N2C(=O)C[C@@]([C@@](C)(O)C(=O)SCc3oc(=O)oc3C)(CC1)[S+]2[O-] (stereo not given in full) | 30 h | 0.67 nM | 8 mg/kg | 0.26
9 | C/C1=C\[C@@H](O)C(=O)/C=C/C=C\c2csc(n2)[C@@H](C)NC(=O)C[C@@]2(CC1)[S+]([O-])SC(=O)[C@]2(C)O (stereo not given in full) [LEINAMYCIN] | 6 h | – | 2 mg/kg | 0.49
